Screening data as filed in PubChem BioAssay.
CCR6 antagonist – blocks CCL20-driven beta-arrestin recruitment at human CCR6. P51684. CHO-K1 CCR6 PathHunter beta-arrestin, luminescence, CCL20-stimulated. inhibition, % at 20 µM. hit rate 0.49% among 340,000;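 active means compounds whose inhibition of the agonist-driven luminescence signal at 20 µM reaches about 50%, limit read from the data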;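 further: cells stimulated with CCL20 at 14 nM final; plate controls were DMSO with CCL20 for no effect and DMSO without agonist for full effect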
APJ antag – blocks the human apelin receptor APJ | P35414 | CHO-K1 APJ beta-arrestin complementation, luminescence | inhibition, % at 20 µM | hit rate 0.32% among 330,000 | AID 2521;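 active means inhibition above about 40% at 20 µM, limit read from the data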;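 further: cells challenged with 10 nM apelin-13 agonist together with compound; plate controls were apelin-13 plus DMSO wells for no effect and DMSO wells lacking apelin-13 for full effect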
Target sequence (P35414 whole entry, looked up): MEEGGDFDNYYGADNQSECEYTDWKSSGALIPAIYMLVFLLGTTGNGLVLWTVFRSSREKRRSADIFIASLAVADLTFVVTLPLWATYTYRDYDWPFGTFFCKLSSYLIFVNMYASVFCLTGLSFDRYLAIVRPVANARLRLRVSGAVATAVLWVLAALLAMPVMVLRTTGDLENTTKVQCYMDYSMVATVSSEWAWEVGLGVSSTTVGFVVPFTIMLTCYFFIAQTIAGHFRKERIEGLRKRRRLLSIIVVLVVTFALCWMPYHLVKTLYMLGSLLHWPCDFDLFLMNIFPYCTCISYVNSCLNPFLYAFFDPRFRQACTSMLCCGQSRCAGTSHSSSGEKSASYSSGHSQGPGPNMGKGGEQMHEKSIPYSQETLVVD
CXCR6 block – inhibitors of human CXCR6 receptor. O00574. CHO-K1 PathHunter CXCR6 beta-arrestin, luminescence. inhibition, % at 20 µM. hit rate 0.36% among 360,000; in the data active means inhibition above about 34%, passing the limit was not always enough;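 further: antagonist mode with CXCL16 agonist at 10 nM final; 0% = 10 nM CXCL16 with DMSO and 100% = unstimulated wells without agonist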
GAA850 FXN act – activators of GAA850 frataxin (FXN) promoter; HEK293 lucGAA850 FXN promoter luciferase reporter, 24 h; percent of 10 µM SAHA response; activation, % at 6 µM; hit rate 0.56% among 360,000; AID 540364;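 active means activation above the average of all compounds screened plus 3 SD, cutoff fixed separately per campaign, cut at about 7.5% in these data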;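 further: 0% = DMSO wells and 100% = 10 µM SAHA wells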
EBI2 antag – blocks human EBI2 receptor beta-arrestin signaling; P32249; EBI2 beta-arrestin recruitment, luminescence, 7a,25-OHC stimulated; inhibition, % at 5 µM; hit rate 0.81% among 360,000; in the data active means inhibition above about 38%;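 further: enzyme fragment complementation signal reports receptor beta-arrestin coupling in cells; 0% = agonist plus DMSO wells and 100% = wells without agonist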
APJ agonist – APJ receptor agonism; activation, % at 20 µM; AID 2520; hit rate 0.11% among 330,000; P35414; CHO-K1 APJ PathHunter beta-arrestin, luminescence; 0% DMSO wells, 100% apelin;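 active means activation more than six SD over the plate average, tested at 20 µM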;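 further: 0% = DMSO alone and 100% = apelin-13 at 10 nM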
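Assay system: engineered CHO-K1 APJ arrestin reporter cells; Amount: 1000 CHO-K1 reporter cells seeded per well; Dosing: one dose, 20 µM compound, 1% DMSO; Times: compound stimulation 90 min at 25 °C, detection 60 min; Measured by: luminescent beta-gal fragment complementation, chemiluminescent substrate; Read-out: APJ–arrestin association signal; Controls: DMSO vs Apelin-13 10 nM.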
Active calls of the source: *. Hits are enriched below; roughly 2% of the tested compounds scored in any of these assays.

CNc1c(C(=O)O)ccc2c1C(=O)c1ccccc1C2=O was read as CCR6 antagonist 53*, APJ antag -5, CXCR6 block 34, GAA850 FXN act 0, EBI2 antag -3 and APJ agonist -2.
Screening Cc1ccc(-c2cc(-c3ccccc3)c(C#N)c(N)n2)o1 returned CCR6 antagonist 78*, APJ antag 0, CXCR6 block 1, GAA850 FXN act -2, EBI2 antag -5 and APJ agonist -6.
`COc1cc(OC)cc(C(=O)NNC(=O)CCC(=O)c2cc(C)sc2C)c1` gave CCR6 antagonist 4, APJ antag 6, CXCR6 block -1, GAA850 FXN act -1, EBI2 antag -2 and APJ agonist 1.
For Cc1cc(C(=O)N/N=C/c2cc(N=Nc3ccccc3)ccc2O)n[nH]1 the results were CCR6 antagonist 61*, CXCR6 block 16, GAA850 FXN act -2 and EBI2 antag 9.
Screening O=C(Nc1cccc2ccccc12)c1ccc2sc([C@@H]3O[C@H](CO)[C@H](O)[C@H](O)[C@H]3O)nc2c1 returned CXCR6 block 5, GAA850 FXN act 1 and EBI2 antag -2.
Screening COc1ccc(S(=O)(=O)N2CCCCC2c2cc(C(=O)Nc3ccc4c(c3)OCO4)no2)cc1 (centres undefined) returned CXCR6 block 2, GAA850 FXN act 2 and EBI2 antag 6.
For COc1ccc(-c2nc3ccccn3c2NCc2ccc3c(c2)OCO3)cc1 the results were CCR6 antagonist 8, APJ antag -8, CXCR6 block 2, GAA850 FXN act 3, EBI2 antag -12 and APJ agonist 5.
Screening CC(C)C[C@H]1CN([C@@H](CC(C)C)CN2CCC[C@@H]2CN2C(=S)NC[C@@H]2Cc2ccc(O)cc2)C(=S)N1CC1CCCCC1 returned CXCR6 block 17 and EBI2 antag 39.
For Cc1cc(S(=O)(=O)c2ccc(Cl)cc2)nc(S(=O)(=O)c2ccc(Cl)cc2)c1C#N the results were CXCR6 block 75*, GAA850 FXN act -14 and EBI2 antag -12.
For COc1cccc(C(C)(O)c2nc(/C=C/c3ccccc3)cs2)c1 (centres undefined) the results were CXCR6 block -2, GAA850 FXN act 0 and EBI2 antag -9.
COc1ccc(-n2c(O)c(/C=N/Nc3nc(C)cc(C)n3)c3ccccc3c2=O)cc1OC was read as CCR6 antagonist 73*, APJ antag 22, CXCR6 block 37*, GAA850 FXN act -4, EBI2 antag 2 and APJ agonist -3.
For CN(c1ccccc1)S(=O)(=O)c1cccc(C(=O)NCCc2c[nH]c3ccccc23)c1 the results were CCR6 antagonist 22, APJ antag 9, CXCR6 block -9, GAA850 FXN act 1, EBI2 antag 48* and APJ agonist 0.
Screening CC(/C=N/NC(=O)C(O)c1ccccc1)=C\c1ccccc1 (centres undefined) returned CCR6 antagonist -16, APJ antag 6, CXCR6 block -3, GAA850 FXN act 7.8*, EBI2 antag -4 and APJ agonist -1.
O=C(CSc1ccccc1)NC1=NCCS1 was read as CCR6 antagonist 7, APJ antag 0, CXCR6 block -9, GAA850 FXN act 0, EBI2 antag -7 and APJ agonist -3.
`COc1ccc(-n2nc3c(N4CCC(C(=O)NCc5ccccc5C)CC4)nnc(C)c3c2C)cc1` gave CCR6 antagonist 51*, APJ antag 13, CXCR6 block 12, GAA850 FXN act -1, EBI2 antag 19 and APJ agonist -1.
`O=C1C(Cc2ccccc2)Nc2ncnc(N3CCCCC3)c2N1Cc1ccc(Cl)cc1` (centres undefined) gave CCR6 antagonist 51*, APJ antag -9, CXCR6 block 28, GAA850 FXN act 2, EBI2 antag -2 and APJ agonist -15.
Screening CC(C)C[C@H]1CNC(=S)N1C[C@H]1CCCN1C[C@H](Cc1ccccc1)N1C[C@H](CC(C)C)N(CCc2ccccc2)C1=S returned CXCR6 block 12 and EBI2 antag -1.
For CC1=NN(c2nc(N)nc(/C(C#N)=C/c3ccc([N+](=O)[O-])o3)n2)C(C)(C)C1 the results were CCR6 antagonist 53*, CXCR6 block 27, GAA850 FXN act 5 and EBI2 antag 29.
For Cc1cccc(NC(=O)CN2CCN(C(=O)CN3C(=O)NC4(CC(C)CC(C)(C)C4)C3=O)CC2)c1C (centres undefined) the results were CCR6 antagonist -7, CXCR6 block -16, GAA850 FXN act 1 and EBI2 antag -6.
C=CCn1cccc(/C=C/C(=O)c2ccc(C(C)(C)C)cc2)c1=S was read as CCR6 antagonist 37, CXCR6 block 19, GAA850 FXN act 0 and EBI2 antag 44*.
For CCOc1ccc(OCCC(=O)OCC(=O)N2CCN(S(=O)(=O)c3ccc(Cl)cc3)CC2)cc1 the results were CCR6 antagonist 5, APJ antag -12, CXCR6 block 3, GAA850 FXN act 9.7*, EBI2 antag 8 and APJ agonist 1.
Cc1ccc(C2(SCC(N)C(=O)O)c3ccccc3-c3ccccc32)cc1 (centres undefined) was read as CCR6 antagonist 4, CXCR6 block 6, GAA850 FXN act -2 and EBI2 antag 10.
`Cc1ccc2oc(=O)c3cnn(CC(=O)N4CCCCC4C)c3c2c1` (centres undefined) gave CCR6 antagonist 3, APJ antag 11, CXCR6 block -2, GAA850 FXN act 2, EBI2 antag 20 and APJ agonist -3.
Cn1cc(-c2csc(C(O)c3ccc(F)c(F)c3)n2)cn1 (centres undefined) was read as CXCR6 block -3, GAA850 FXN act 2 and EBI2 antag 2.
Cc1ccc(OCCn2c(NC(=O)c3ccco3)nc3ccccc32)cc1 was read as CCR6 antagonist 29, APJ antag 13, CXCR6 block 39*, GAA850 FXN act 4, EBI2 antag 0 and APJ agonist -1.
CCCCn1c(NC(=O)c2ccc(F)cc2)c(C#N)c2nc3ccccc3nc21 was read as APJ antag 56* and APJ agonist -9.
COc1cc(N=Nc2ccc(Br)cc2)cc(C=O)c1O was read as CXCR6 block 53*, GAA850 FXN act 0 and EBI2 antag 20.
CCC(C)Sc1ccc(-c2nc3ccc(C)cn3c2NCc2ccccc2)cc1OC (centres undefined) was read as CCR6 antagonist 46, APJ antag -68, CXCR6 block 31, GAA850 FXN act -1, EBI2 antag 69* and APJ agonist 14.
